Data as given in ChEMBL document CHEMBL1811911, “Synthesis and antidepressant-like activity evaluation of sulphonamides and sulphonyl-hydrazones” (Bioorg Med Chem, 2011).
Active and inactive are the calls of the source. No cut-off for these calls is given here.

Assays:
[1] = tested on: Mus musculus; experiment: Toxicity in Swiss mouse assessed as number of rearing at 30 mg/kg, ip administered 30 mins prior test measured during last 4 mins of 6 mins observation period by forced-swimming test by locomotory test (reference value: 39.45 +/- 6.21); format: organism-based; design: dose 30 mg/kg, route intraperitoneal; conditions: in vivo
[2] = tested on: Mus musculus; experiment: Antidepressant activity in Swiss mouse assessed as reduction of immobility duration at 6 to 30 mg/kg, ip measured after 6 mins by tail suspension test relative to control; format: functional; design: scale not given: the % may be the effect or the level left; conditions: dose mg/kg 6-30; route intraperitoneal
Procedure, shortened: (§1)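 Tail suspension test (Steru method) in male adult Swiss mice (25–35 g), compound given ip acutely, vehicle 0.9% NaCl. Mice, isolated acoustically and visually, hung 50 cm above the floor by adhesive tape about 1 cm from tail tip; total immobility time recorded. Percent reduction = [(A−B)/A]×100, A control and B treated immobility.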

[3] = tested on: Mus musculus; experiment: Antidepressant activity in Swiss mouse assessed as reduction of immobility duration at 6 to 30 mg/kg, ip administered 30 mins prior test measured during last 4 mins of 6 mins observation period by forced-swimming test relative to control; format: functional; design: scale not given: the % may be the effect or the level left; conditions: dose mg/kg 6-30; route intraperitoneal
[4] = tested on: Mus musculus; experiment: Toxicity in Swiss mouse assessed as number of squares crossed at 30 mg/kg, ip administered 30 mins proir test measured during last 5 mins of 6 mins incubation by open-field test (reference value: 96.63 +/- 5.32); conditions: in vivo
[5] = tested on: Mus musculus; experiment: Antidepressant activity in Swiss mouse assessed as immobility duration at 30 mg/kg, ip administered 30 mins prior test measured during last 4 mins of 6 mins observation period by forced-swimming test (reference value: 166 +/- 12.23 to 218.54 +/- 8.11 Secs); format: functional; conditions: route intraperitoneal
[6] = tested on: Mus musculus; experiment: Antidepressant activity in Swiss mouse assessed as reduction of immobility duration at 30 mg/kg, ip administered 30 mins prior test measured during last 4 mins of 6 mins observation period by forced-swimming test (reference value: 0 %); format: functional; design: scale not given: the % may be the effect or the level left; conditions: route intraperitoneal
[7] = tested on: Mus musculus; experiment: Antidepressant activity in Swiss mouse assessed as reduction of immobility duration at 10 to 60 mg/kg, ip administered 30 mins prior test measured during last 4 mins of 6 mins observation period by forced-swimming test relative to control; format: functional
[8] = tested on: Mus musculus; experiment: Toxicity in Swiss mouse assessed as number of rearing at 10 mg/kg, ip administered 30 mins prior test measured during last 4 mins of 6 mins observation period by forced-swimming test by locomotory test (reference value: 39.45 +/- 6.21); format: organism-based; design: dose 10 mg/kg, route intraperitoneal; conditions: in vivo
[9] = tested on: Mus musculus; experiment: Antidepressant activity in Swiss mouse assessed as reduction of immobility duration at 6 to 10 mg/kg, ip measured after 6 mins by tail suspension test relative to control; format: functional; design: scale not given: the % may be the effect or the level left; conditions: dose mg/kg 6-10; route intraperitoneal; procedure, shortened: as §1
[10] = tested on: Mus musculus; experiment: Antidepressant activity in Swiss mouse assessed as reduction of immobility duration at 10 mg/kg, ip administered 30 mins prior test measured during last 4 mins of 6 mins observation period by forced-swimming test relative to control; format: functional; design: scale not given: the % may be the effect or the level left; conditions: route intraperitoneal
[11] = tested on: Mus musculus; experiment: Antidepressant activity in Swiss mouse assessed as immobility duration at 10 mg/kg, ip administered 30 mins prior test measured during last 4 mins of 6 mins observation period by forced-swimming test (reference value: 166 +/- 12.23 to 218.54 +/- 8.11 Secs); format: functional; conditions: route intraperitoneal
[12] = tested on: Mus musculus; experiment: Antidepressant activity in Swiss mouse assessed as reduction of immobility duration at 10 mg/kg, ip administered 30 mins prior test measured during last 4 mins of 6 mins observation period by forced-swimming test (reference value: 0 %); format: functional; design: scale not given: the % may be the effect or the level left; conditions: route intraperitoneal
[13] = tested on: Mus musculus; experiment: Toxicity in Swiss mouse assessed as number of squares crossed at 10 mg/kg, ip administered 30 mins proir test measured during last 4 mins of 6 mins incubation by forced-swimming test by locomotory test (reference value: 96.63 +/- 5.32); format: organism-based; design: dose 10 mg/kg, route intraperitoneal; conditions: in vivo
[14] = tested on: Mus musculus; experiment: Antidepressant activity in Swiss mouse assessed as reduction of immobility duration at 6 to 10 mg/kg, ip administered 30 mins prior test measured during last 4 mins of 6 mins observation period by forced-swimming test relative to control; format: functional, organism-based
[15] = tested on: Mus musculus; experiment: Antidepressant activity in Swiss mouse assessed as immobility duration at 20 mg/kg, ip administered 30 mins prior test measured during last 4 mins of 6 mins observation period by forced-swimming test (reference value: 166 +/- 12.23 to 218.54 +/- 8.11 Secs); format: functional; conditions: route intraperitoneal
Procedure, shortened: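 Male adult Swiss mice (25–35 g), group-housed under 12 h light (07:00–19:00) at 23 °C. Single ip dose, vehicle 0.9% NaCl, acute pre-treatment. Porsolt forced swim: individual cylinders (20 cm diameter) with 20 cm water at 24 °C, 6 min swim; immobility scored manually over last 4 min. %IM = (A−B)/A×100 versus vehicle group; N = 8–10 mice; ANOVA with Dunnett's test.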

[16] = tested on: Mus musculus; experiment: Antidepressant activity in Swiss mouse assessed as reduction of immobility duration at 10 mg/kg, ip measured after 6 mins by tail suspension test relative to control; format: functional; design: scale not given: the % may be the effect or the level left; conditions: route intraperitoneal; procedure, shortened: as §1
[17] = tested on: Mus musculus; experiment: Toxicity in Swiss mouse assessed as number of squares crossed at 60 mg/kg, ip administered 30 mins proir test measured during last 5 mins of 6 mins incubation by open-field test (reference value: 96.63 +/- 5.32); conditions: in vivo
[18] = tested on: Mus musculus; experiment: Antidepressant activity in Swiss mouse assessed as reduction of immobility duration at 10 to 60 mg/kg, ip measured after 6 mins by tail suspension test relative to control; format: functional; design: scale not given: the % may be the effect or the level left; conditions: dose mg/kg 10-60; route intraperitoneal; procedure, shortened: as §1
[19] = tested on: Mus musculus; experiment: Antidepressant activity in Swiss mouse assessed as immobility duration at 60 mg/kg, ip administered 30 mins prior test measured during last 4 mins of 6 mins observation period by forced-swimming test (reference value: 166 +/- 12.23 to 218.54 +/- 8.11 Secs); format: functional; conditions: route intraperitoneal
[20] = tested on: Mus musculus; experiment: Toxicity in Swiss mouse assessed as number of rearing at 60 mg/kg, ip administered 30 mins prior test measured during last 4 mins of 6 mins observation period by forced-swimming test by locomotory test (reference value: 39.45 +/- 6.21); format: organism-based; design: dose 60 mg/kg, route intraperitoneal; conditions: in vivo
[21] = tested on: Mus musculus; experiment: Antidepressant activity in Swiss mouse assessed as reduction of immobility duration at 60 mg/kg, ip administered 30 mins prior test measured during last 4 mins of 6 mins observation period by forced-swimming test (reference value: 0 %); format: functional; design: scale not given: the % may be the effect or the level left; conditions: route intraperitoneal
[22] = tested on: Mus musculus; experiment: Antidepressant activity in Swiss mouse assessed as reduction of immobility duration at 3 mg/kg, ip administered 30 mins prior test measured during last 4 mins of 6 mins observation period by forced-swimming test relative to control; format: functional, organism-based; design: dose 3 mg/kg
[23] = tested on: Mus musculus; experiment: Antidepressant activity in Swiss mouse assessed as reduction of immobility duration at 60 mg/kg, ip administered 30 mins prior test measured during last 4 mins of 6 mins observation period by forced-swimming test relative to control; format: functional
[24] = tested on: Mus musculus; experiment: Antidepressant activity in Swiss mouse assessed as reduction of immobility duration at 30 to 60 mg/kg, ip administered 30 mins prior test measured during last 4 mins of 6 mins observation period by forced-swimming test relative to control; format: functional, organism-based
[25] = tested on: Mus musculus; experiment: Antidepressant activity in Swiss mouse assessed as reduction of immobility duration at 30 to 60 mg/kg, ip measured after 6 mins by tail suspension test relative to control; format: functional; design: scale not given: the % may be the effect or the level left; conditions: dose mg/kg 30-60; route intraperitoneal; procedure, shortened: as §1

Row | SMILES | Activity [8] | Activity [9] [%] | Activity [10] [%] | Time [11] [s] | Activity [12] [%] | Activity [13] | further results
1 | COc1cc(/C=N/NS(=O)(=O)c2ccc(CN3C(=O)c4ccccc4C3=O)cc2)ccc1O |  |  |  |  |  |  | Activity [1]: 45.37; Activity [2]: 69.21%; Activity [3]: 63.9%; Activity [4]: 106.45; Time [5]: 55.37 s; Activity [6]: 66.64%
2 | CC12C=CC(O1)C1C(=O)N(c3ccc(S(=O)(=O)N/N=C/c4ccc(Cl)c(Cl)c4)cc3)C(=O)C12 (centres undefined) |  |  |  |  |  |  | Activity [7]: inactive
3 | CC12C=CC(O1)C1C(=O)N(c3ccc(S(=O)(=O)N4CCOCC4)cc3)C(=O)C12 (centres undefined) | 38 | 23.69 | 28.8 | 131 | 36.3 | 101.12 | Activity [14]: Active
4 | CNCCC(Oc1ccc(C(F)(F)F)cc1)c1ccccc1 (centres undefined) [FLUOXETINE] |  |  |  |  |  |  | Time [15]: 33.18 s
5 | CN(C)CCCN1c2ccccc2CCc2ccccc21 [IMIPRAMINE] |  |  |  | 49.85 | 57.3 |  | 
6 | CC12C=CC(O1)C1C(=O)N(c3ccc(S(=O)(=O)N4CCCC4)cc3)C(=O)C12 (centres undefined) | 33 |  | 85 | 133 | 33.33 | 96 | Activity [16]: 31.17%
7 | O=C1c2ccccc2C(=O)N1Cc1ccc(S(=O)(=O)N/N=C/c2ccc([N+](=O)[O-])cc2)cc1 |  |  |  |  |  |  | Activity [17]: 92.54; Activity [18]: 64.88%; Activity ([7]; dose mg/kg 10-60, route intraperitoneal): 68.64%; Time [19]: 52.25 s; Activity [20]: 42.65; Activity [21]: 68.52%
8 | COc1ccc(/C=N/NS(=O)(=O)c2ccc(N3C(=O)C4C5C=CC(C)(O5)C4C3=O)cc2)cc1 (centres undefined) | 40.37 | 41.64 | 58.53 | 90.37 | 58.64 | 92.54 | Activity [14]: Active
9 | O=C1c2cccc3c(Cl)ccc(c23)C(=O)N1CCc1ccc(S(=O)(=O)N2CCCC2)cc1 | 42 |  |  | 82 | 56.49 | 86.74 | Activity [7]: inactive; Activity [22]: inactive; Activity [23]: inactive
10 | Cc1ccc(/C=N/NS(=O)(=O)c2ccc(N3C(=O)C4C5C=CC(C)(O5)C4C3=O)cc2)cc1 (centres undefined) | 43 | 55.05 | 62.83 | 83 |  | 92.74 | Activity [14]: Active
11 | O=C1c2cccc3cccc(c23)C(=O)N1Cc1ccc(S(=O)(=O)N2CCCC2)cc1 | 37.45 | 45.57 | 52.26 | 67.37 | 64.25 | 108.45 | Activity [22]: inactive
12 | O=C1c2cccc3cccc(c23)C(=O)N1Cc1ccc(S(=O)(=O)N2CCOCC2)cc1 | 36.67 | 57.14 | 60.3 | 66 | 64.89 | 98.85 | Activity [22]: inactive
13 | COc1cc(/C=N/NS(=O)(=O)c2ccc(CN3C(=O)c4cccc5cccc(c45)C3=O)cc2)ccc1O | 40.75 |  | 60.3 | 70.75 | 60.3 | 96.1 | Activity [16]: 74.65%
14 | O=C1C2C3C=CC(O3)C2C(=O)N1c1ccc(S(=O)(=O)N/N=C/c2ccc(O)cc2)cc1 (centres undefined) |  |  |  |  |  |  | Activity [7]: inactive
15 | CC12C=CC(O1)C1C(=O)N(c3ccc(S(=O)(=O)N/N=C/c4ccc(Cl)cc4)cc3)C(=O)C12 (centres undefined) |  |  |  |  |  |  | Activity [17]: 98.45; Activity [18]: 62.87%; Activity [7]: Active; Time [19]: 61 s; Activity [20]: 41; Activity [21]: 72.02%; Activity ([23]; route intraperitoneal): 62.83%
16 | O=C1C2C3C=CC(O3)C2C(=O)N1c1ccc(S(=O)(=O)N/N=C/c2ccc([N+](=O)[O-])cc2)cc1 (centres undefined) | 38.37 | 57.5 | 65.44 | 178.37 | 18.38 | 98.14 | Activity [14]: Active
17 | O=C1c2cccc3c(Cl)ccc(c23)C(=O)N1Cc1ccc(S(=O)(=O)N2CCOCC2)cc1 |  | 30.61 | 52.63 |  |  |  | Activity [22]: inactive
18 | O=C1C2C3C=CC(O3)C2C(=O)N1c1ccc(S(=O)(=O)N2CCCC2)cc1 (centres undefined) |  |  |  |  |  |  | Activity [17]: 86.74; Activity [24]: Active; Activity [25]: 58.85%; Time [19]: 92.95 s; Activity [20]: 42.95; Activity [21]: 54.8%; Activity ([23]; route intraperitoneal): 28.8%
